This is an account of results in PMC3313494 (Journal of the American Chemical Society, 2012).

Ends that are not written are not given here.

One assay concerns the target T1, SIRT1 (Homo sapiens, UniProt Q96EB6).
T1 sequence (Q96EB6 1-747): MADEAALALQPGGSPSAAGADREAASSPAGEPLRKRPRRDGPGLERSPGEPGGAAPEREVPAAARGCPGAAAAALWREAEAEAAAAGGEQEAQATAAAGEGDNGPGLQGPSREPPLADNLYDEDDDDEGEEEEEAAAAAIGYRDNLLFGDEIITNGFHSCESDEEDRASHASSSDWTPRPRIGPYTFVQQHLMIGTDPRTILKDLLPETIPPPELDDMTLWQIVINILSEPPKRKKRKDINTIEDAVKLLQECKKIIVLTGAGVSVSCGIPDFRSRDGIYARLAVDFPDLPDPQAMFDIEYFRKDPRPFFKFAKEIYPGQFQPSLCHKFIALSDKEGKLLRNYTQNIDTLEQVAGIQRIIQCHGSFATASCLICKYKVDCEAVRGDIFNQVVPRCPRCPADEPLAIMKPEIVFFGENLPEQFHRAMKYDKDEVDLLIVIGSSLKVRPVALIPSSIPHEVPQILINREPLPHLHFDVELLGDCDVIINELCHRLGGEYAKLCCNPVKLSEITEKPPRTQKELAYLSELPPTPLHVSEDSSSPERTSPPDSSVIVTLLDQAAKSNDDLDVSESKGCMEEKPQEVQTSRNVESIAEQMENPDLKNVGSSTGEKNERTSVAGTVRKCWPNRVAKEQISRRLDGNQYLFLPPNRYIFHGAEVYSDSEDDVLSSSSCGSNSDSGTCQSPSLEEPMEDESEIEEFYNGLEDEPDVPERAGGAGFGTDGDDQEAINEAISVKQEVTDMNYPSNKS
Nature of the assay: HPLC deacetylation assay, SIRT1. The class given is biochemical. Conditions: 0.07 μM (1U) SIRT1, 500 μM NAD, peptide 0–500 μM, pH 8.0, 37°C, 0–20 min, at least duplicate.

Another assay addresses Sir2Tm (Thermotoga maritima, UniProt Q9WYW0). Description: HPLC deacetylation assay, Sir2Tm. The note with it: pH 8.0, 37°C. The class given is biochemical, bacterial. In a few lines:
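Enzyme addition at 37°C started the reaction; Sir2Tm was refolded from inclusion bodies, ~90% pure. Aliquots at 0, 5, 10, 20 min were acid-quenched, urea-treated, ultrafiltered and resolved by C18 reverse-phase HPLC; integrated peak areas gave rate constants.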

Another assay has as its system sirtuins. Description: Turnover of biotin-NAD as NAD alternate substrate. Type of assay: biochemical. The note with it: 6-biotin-17-NAD; Supplemental Figure S12.
The next assay has as its system monoamine oxidases. The note with it: used in the treatment of clinical depression; cited from earlier work.

Sequence of Sir2Tm (Q9WYW0 whole entry): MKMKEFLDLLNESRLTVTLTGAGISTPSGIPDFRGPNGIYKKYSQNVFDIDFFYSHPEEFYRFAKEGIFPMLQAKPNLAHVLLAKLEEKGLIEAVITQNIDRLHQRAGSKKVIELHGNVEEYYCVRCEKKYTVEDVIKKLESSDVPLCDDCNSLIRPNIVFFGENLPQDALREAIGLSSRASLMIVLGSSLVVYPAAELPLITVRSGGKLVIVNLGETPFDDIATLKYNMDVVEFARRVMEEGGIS

For the molecule “K382KAc: corresponding natural acetylated substrate, p53 (372–389) peptide containing acetyl-lysine at 382 (KKGQSTSRHKK(Ac)LMFKTEG; UniProt P04637 372-389, looked up, fragment)”, the “deacetylation rate (apparent kcat)” value with SIRT1 was 0.205 ± 0.012 s⁻¹; with Sir2Tm (0.3–0.15 μM Sir2Tm, 500 μM NAD, peptide 0–500 μM, 0–20 min, HPLC, at least duplicate), 0.18 ± 0.025 s⁻¹. Also, the Km with Sir2Tm (steady-state kinetics, Sir2Tm, 0.5 mM NAD, p53 (372–389) peptides) came to 71.8 ± 24.5 µM. With 6-biotin-17-NAD, the “use as NAD alternate substrate by sirtuins” value with sirtuins is given as “can be turned over by sirtuins as an NAD alternate substrate”. As to `NNCCc1ccccc1` [phenethylhydrazine], the monoamine oxidase inhibition result in the assay with monoamine oxidases is reported as “well-established inhibitor of monoamine oxidases”.

As usually defined, the Km is the concentration of substrate that gives half-maximal velocity.
